# High-throughput results deposited in PubChem BioAssay by several laboratories.
# TAAR1 antagonist: antagonists of human TAAR1 | AID 624466 | CHO RD-HGA16 TAAR1, Fluo-8 calcium fluorescence, antagonist | inhibition, % at 3 µM | Q96RJ0 | actives 1.5% (n = 360,000);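 active = inhibition above a per-plate cutoff, the mean inhibition of test compounds on that plate plus 3 SD, cut at about 49% in these data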
#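 Test system – hTAAR1-expressing CHO RD-HGA16 cells, Gα16-coupled · Also added – β-PEA at EC80 concentration, post-compound challenge · Compound – 3 µM, single point · Incubation – dye loading 75 min at 37 °C, then 30 min room temperature · Measured by – Fluo-8 intracellular calcium dye fluorescence, real-time kinetic reads · Benchmarks – vehicle and agonist controls · Replicates – singlicate, one well per test compound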
# TAAR1 agonist: agonists of human TAAR1; CHO RD-HGA16 TAAR1, Fluo-8 calcium fluorescence; vehicle wells 0%, saturating PEA agonist 100%; activation, % at 3 µM; actives 0.99% (n = 360,000); AID 624467;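 active = activation above the mean activation of all test compounds in the run plus 3 SD, cut at about 38% in these data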
#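 Test system: RD-HGA16 (CHO) cells co-expressing Gα16 and hTAAR1 | Doses: Single dose, 3 µM | Schedule: 17-24 h seeding, 75 min 37 °C dye, 30 min RT | Evaluation: % activation from peak over basal fluorescence ratio, DMSO-to-PEA scaled | Technique: Kinetic Fluo-8 calcium fluorescence | Benchmarks: Low control DMSO, high control PEA (EC100)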
# DAGLB inh: blocks human DAGLB lipase activity; Q8NCG7; HEK293T DAGLB membrane lysate, EnzChek fluorogenic substrate; inhibition, % at 5.17 µM; actives 0.059% (n = 340,000); AID 504411; in the data active = inhibition above about 34%
# Target sequence (Q8NCG7 whole entry, looked up): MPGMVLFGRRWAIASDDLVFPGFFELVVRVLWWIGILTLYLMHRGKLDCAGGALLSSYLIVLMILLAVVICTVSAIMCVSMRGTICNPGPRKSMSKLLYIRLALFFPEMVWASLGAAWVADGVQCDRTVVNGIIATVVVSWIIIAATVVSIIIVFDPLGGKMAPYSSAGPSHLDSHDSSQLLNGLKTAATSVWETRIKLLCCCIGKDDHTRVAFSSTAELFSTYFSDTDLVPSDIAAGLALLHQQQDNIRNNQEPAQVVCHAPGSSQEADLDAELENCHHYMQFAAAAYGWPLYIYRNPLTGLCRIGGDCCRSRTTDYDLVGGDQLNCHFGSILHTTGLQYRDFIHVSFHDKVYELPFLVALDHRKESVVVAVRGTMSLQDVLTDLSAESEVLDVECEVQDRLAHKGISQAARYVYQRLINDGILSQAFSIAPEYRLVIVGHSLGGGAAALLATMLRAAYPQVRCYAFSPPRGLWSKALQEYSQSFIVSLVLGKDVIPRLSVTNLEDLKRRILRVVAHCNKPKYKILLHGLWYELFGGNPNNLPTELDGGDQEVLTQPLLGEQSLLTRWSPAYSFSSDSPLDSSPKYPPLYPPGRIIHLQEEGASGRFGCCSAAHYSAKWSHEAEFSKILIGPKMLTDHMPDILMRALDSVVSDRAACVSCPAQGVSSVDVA
# MPTP block: inhibitors of mitochondrial permeability transition pore | isolated mouse mitochondria, Ca2+ swelling absorbance, 30 min | inhibition, % at 10 µM | actives 1.4% (n = 360,000);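 active = inhibition of 50% or more, scaled per plate between neutral and stimulator controls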
# GPR7 antagonist: antagonists of human GPR7 (neuropeptides B/W receptor 1) | actives 1.1% (n = 290,000) | inhibition, % at 4.4 µM | P48145 | AID 1861 | GPR7-expressing cells, fluorescence antagonist assay; in the data active = inhibition above about 16%, passing the limit was not always enough;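 note: cells stimulated with the agonist NPW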
# Hits are given with their value; i = inactive; nt = no result given. An excerpt weighted towards active compounds, which were near 4% of everything screened.
SMILES,TAAR1 antagonist,TAAR1 agonist,DAGLB inh,MPTP block,GPR7 antagonist
CN1CC[C@@H]2CN[C@H](c3ccccc3Br)C[C@@H]21,i,i,nt,nt,nt
CC(C)OCCCNC(=O)c1c(N)n(CC2CCCO2)c2nc3ccccc3nc12 (stereo not drawn),i,i,i,i,15
Cc1cccc(OP(=O)(Oc2ccccc2)OC(c2ccccc2)C(F)(F)F)c1 (stereo not drawn),51,i,i,i,i
COc1ccc(CC(C)NCCC(c2ccccc2)c2ccccc2)cc1 (stereo not drawn),i,42,i,i,i
Cc1ccc(OC(=O)N(C)C[C@H]2OCc3cnnn3CCCC(=O)N([C@H](C)CO)C[C@H]2C)cc1,i,i,nt,nt,nt
CC1CCN(CC(=O)c2ccc3c(c2)OCCO3)CC1,i,i,i,i,i
CN[C@@H]1C[C@@H](c2ccc(Cl)c(Cl)c2)c2ccccc21,nt,nt,nt,nt,47
Cc1ccc(NP(=O)(Oc2ccccc2F)Oc2ccccc2F)cc1C,i,i,i,i,i
Cc1cccc(NP(=O)(Oc2ccccc2F)Oc2ccccc2F)c1,53,i,i,i,i
CC(O)C1C=CC=CC(=O)OC2CC3OC4C5OC5(C)CCC4(COC(=O)C4OC4(C)C(O)CO1)C2(C)C31CO1 (stereo not drawn),i,i,i,i,nt
OC1CN2CCCC(O)C2C1O (stereo not drawn),i,i,nt,nt,nt
C[C@]12CC[C@H](O)CC1=CCC1C2CC[C@]2(C)C(=O)[C@H](Br)CC12 (stereo partly drawn),59,i,i,i,nt
CCN(CC)CCC(=O)O[C@H]1CC[C@]2(C)C3CC[C@@]4(C)C(CC[C@]4(C)O)C3CC[C@H]2C1 (stereo partly drawn),60,43,i,i,nt
CC(NCc1ccc(Cl)c(Cl)c1)C(O)c1ccccc1 (stereo not drawn),i,i,i,i,i
CCCCc1nc(N2CCNCC2)c(C#N)c2c1CSC(C)(C)C2,i,40,i,i,i
Cc1ccc(C)c(NP(=O)(Oc2ccccc2)Oc2ccccc2)c1,80,i,i,i,i
CC(C)NC1(c2ccccc2)CCCCC1,i,i,nt,nt,nt
O=C1NC(=O)N(c2ccccc2F)C(=O)/C1=C/c1ccc(Sc2nc3ccccc3[nH]2)o1,57,74,i,i,i
C[C@H](Cc1ccc(OCC(=O)O)cc1)NC[C@H](O)c1cccc(Cl)c1,i,i,nt,nt,nt
Clc1ccc([C@H]2CC3CCC2N3)cn1 (stereo partly drawn),i,i,nt,nt,nt
CC(=O)OC1C(=O)OCC23CCC4(C)OC4C2OC2CC(OC(=O)C=CC=CC(=O)OCCC1C)C3(C)C21CO1 (stereo not drawn),65,i,i,i,nt
Cc1ccc(/C=C2\C(=O)NC(=S)N(c3ccccc3F)C2=O)s1,i,i,i,i,i
Cc1ccc(/C=C2/C(=O)NC(=O)N(CCc3ccc(F)cc3)C2=O)o1,i,39,i,i,i
O=C(NCCN1CCC2(CC1)C(=O)NCN2c1ccccc1)c1ccccc1C(F)(F)F,i,i,nt,nt,nt
Cc1ccc(S(=O)(=O)NP(=O)(Oc2ccccc2)Oc2ccccc2)cc1,i,i,i,i,i
SMILES,TAAR1 antagonist,TAAR1 agonist,DAGLB inh,MPTP block,GPR7 antagonist
Cc1cc(C)cc(-n2c(C)cc(/C=C3\C(=O)NC(=O)N(C)C3=O)c2C)c1,i,38,i,i,i
CC1CCCN(CC(=O)c2ccc(Cl)c(Cl)c2)C1 (stereo not drawn),i,42,i,i,i
COc1ccccc1OP(=O)(Nc1cccnc1)Oc1ccccc1OC,60,i,i,i,i
COC(=O)C1C(OC(=O)c2ccccc2)CC2CCC1[N+]2(C)C (stereo not drawn),i,i,nt,nt,nt
CC(C)C(CN1CCC(C)(c2cccc(O)c2)[C@@H](C)C1)NC(=O)C1Cc2ccc(O)cc2CN1 (stereo partly drawn),i,i,nt,nt,nt
Nc1c(C(=O)NCCCc2ccccc2)c2nc3ccccc3nc2n1Cc1cccs1,i,37,i,i,i
C[C@]12CCC(=O)C[C@@H]1CC[C@@H]1[C@@H]2CC[C@@]2(C)[C@H]1CC[C@]2(C)O,nt,nt,nt,nt,i
N#Cc1ccc(NC(=S)N2Cc3ccc(Br)cc3-n3nncc3C2)cc1,i,i,nt,nt,nt
COC(=O)C1=C(c2cccc3c2S(=O)(=O)c2ccccc2-3)C[C@@H]2CC[C@H]1N2C(=O)N1CCc2cc(OC)c(OC)cc2C1,51,i,i,i,nt
